According to ChEMBL document CHEMBL1129060, “N6,C8-distributed adenosine derivatives as partial agonists for adenosine A1 receptors” (J Med Chem, 1996):
Values joined by “and” are separate entries in the source; they are usually repeats but may differ in a detail not shown here. Equal values may be shown once.

Legend:
Rattus norvegicus [1] = assay: Maximum reduction heart rate of rat at a dose of 0.20 mg/kg; assay type: functional; settings: dose 0.2 mg/kg
In short: (§1)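 Adult male SPF Wistar rats (200-250 g), conscious, free-ranging, arterial catheter. 30 min accommodation, then 15 min baseline recording before i.v. infusion in 20% (v/v) DMSO/water. Arterial pressure and heart rate monitored continuously for 5.5 h. Vehicle-only controls; dosing 10:00-11:00 a.m. Maximum reduction from pre-administration level reported as mean ± SE.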

Adenosine A2 receptor = Adenosine A2 receptor (Rattus norvegicus, UniProt P29276+P30543); assay: Displacement of [3H]-CGS- 21680 from Adenosine A2 receptor of rat striatal membranes; assay type: cell membranes, Membrane
Rattus norvegicus [2] = assay: Effect on heart rate was measured after intravenous administration (4.8 mg/kg) in rat; assay type: functional
In short: (§2)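 Conscious, free-ranging, normotensive male SPF Wistar rats (200-250 g). Intravenous infusion in 20% (v/v) DMSO/water; vehicle-only controls. Arterial catheter; 30 min accommodation. Heart rate and arterial blood pressure recorded continuously from 15 min before dosing (baseline) through 5.5 h. Dosing done between 10:00 and 11:00 a.m. Values given as means ± SE.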

Rattus norvegicus [3] = assay: Mean arterial pressure was recorded of conscious, normo tensive and unrestrained rats that received an intravenous infusion of drugs at a dose of 0.20 mg/kg; assay type: functional, Artery; settings: dose 0.2 mg/kg; in short: as §1
Rattus norvegicus [4] = assay: Maximum reduction heart rate of ratat a dose of 0.20 mg/kg; assay type: functional; settings: dose 0.2 mg/kg; in short: as §1
Rattus norvegicus [5] = assay: Effect on heart rate was measured after intravenous administration (8 mg/kg) in rat; assay type: functional; in short: as §1
Rattus norvegicus [6] = assay: Mean arterial pressure was recorded in conscious, normo tensive and unrestrained rats that received an intravenous infusion of drugs at a dose of 8 mg/kg; assay type: functional, Artery; in short: as §1
Adenosine receptor A1 [7] = molecular target: T1, Adenosine receptor A1 (Rattus norvegicus, UniProt P25099); assay: Displacement of [3H]DPCPX (with GTP) from Adenosine A1 receptor of rat cortical membrane
T1 sequence (P25099 whole entry): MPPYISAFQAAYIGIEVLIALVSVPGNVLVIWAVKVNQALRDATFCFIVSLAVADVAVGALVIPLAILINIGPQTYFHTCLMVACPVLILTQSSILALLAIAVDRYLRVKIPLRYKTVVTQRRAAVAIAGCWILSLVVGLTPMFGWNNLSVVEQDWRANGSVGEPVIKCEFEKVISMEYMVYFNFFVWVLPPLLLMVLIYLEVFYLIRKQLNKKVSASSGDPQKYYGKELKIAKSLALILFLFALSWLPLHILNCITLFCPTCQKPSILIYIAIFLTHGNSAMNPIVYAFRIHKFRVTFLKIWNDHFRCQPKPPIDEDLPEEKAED
In short: (§3)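 Rat cerebral cortex membranes, antagonist radioligand [3H]DPCPX, displacement run both with and without 1 mM GTP. Apparent Ki derived under each condition; their ratio gives the GTP shift. Two to three independent experiments, each in duplicate.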

Rattus norvegicus [8] = assay: Maximum reduction heart rate of rat at a dose of 8.0 mg/kg; assay type: functional; in short: as §1
Adenosine receptor A1 [9] = molecular target: T1, Adenosine receptor A1; assay: Displacement of [3H]DPCPX (without GTP) from Adenosine A1 receptor of rat cortical membrane; in short: as §3
[10] = molecular target: T2, Adenosine receptor A1 (Rattus norvegicus) (UniProt P25099); assay: Relative affinities for rat Adenosine A1 receptor in the presence and absence of GTP
T2 sequence (whole entry): T1 sequence (P25099 whole entry)
In short: (§4)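 Rat cortical membranes. [3H]DPCPX displacement run with and without 1 mM GTP. The GTP shift is the ratio of apparent Ki with GTP to Ki without GTP. Data from two to three independent experiments, each in duplicate.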

Rattus norvegicus [11] = assay: Maximum reduction heart rate of rat at a dose of 4.8 mg/kg; assay type: functional; in short: as §2
Rattus norvegicus [12] = assay: Mean arterial pressure was recorded in conscious, normo tensive and unrestrained rats that received an intravenous infusion of drugs at a dose of 4.8 mg/kg; assay type: functional, Artery; in short: as §2
Adenosine receptor A1 [13] = molecular target: T1, Adenosine receptor A1; assay: Binding affinity for adenosine A1 receptor from rat cortical membrane using [3H]DPCPX without GTP; in short: as §4

| Ki (Adenosine A2 receptor) | Ki (Adenosine receptor A1 [7]) | Ki (Adenosine receptor A1 [9]; read-out: Ki) | GTP shift [10] | SMILES | other results |
| --- | --- | --- | --- | --- | --- |
| 580 nM |  |  |  | OC[C@H]1O[C@@H](n2cnc3c(NC4CCCC4)ncnc32)[C@H](O)[C@@H]1O [N6-CYCLOPENTYLADENOSINE] | Reduction (Rattus norvegicus [1]): 54%; Heart rate (Rattus norvegicus [2]): 345 beats min-1; MAP (Rattus norvegicus [3]): 109 mmHg; Reduction (Rattus norvegicus [4]): 54% |
| 45500 nM | 1280 nM | 1090 nM | 1.2 | OC[C@H]1O[C@@H](n2c(NC3CCCC3)nc3c(NC4CCCC4)ncnc32)[C@H](O)[C@@H]1O | Heart rate (Rattus norvegicus [5]): 329 beats min-1; MAP (Rattus norvegicus [6]): 94 mmHg; Reduction (Rattus norvegicus [8]): 2% and 3% |
| 1850 nM | 18600 nM | 2420 nM | 7.7 | CNc1nc2c(N)ncnc2n1[C@@H]1O[C@H](CO)[C@@H](O)[C@H]1O |  |
| 3970 nM | 23800 nM | 6560 nM | 3.6 | CCNc1nc2c(N)ncnc2n1C1O[C@H](CO)[C@@H](O)[C@H]1O (some centres not stated) |  |
| 7670 nM | 1050 nM | 350 nM | 3 | CCCNc1nc2c(NC3CCCC3)ncnc2n1[C@@H]1O[C@H](CO)[C@@H](O)[C@H]1O | Heart rate (Rattus norvegicus [2]): 344 beats min-1; Reduction (Rattus norvegicus [11]): 20% and 15%; MAP (Rattus norvegicus [12]): 90 mmHg |
| 59400 nM | 1760 nM | 1590 nM | 1.1 | CCCNc1ncnc2c1nc(NC1CCCC1)n2C1O[C@H](CO)[C@@H](O)[C@H]1O (some centres not stated) |  |
| 11500 nM | 45500 nM |  | 4 | CCCCNc1nc2c(N)ncnc2n1[C@@H]1O[C@H](CO)[C@@H](O)[C@H]1O |  |
| 35300 nM | 860 nM | 760 nM | 1.1 | CCCCNc1ncnc2c1nc(NC1CCCC1)n2[C@@H]1O[C@H](CO)[C@@H](O)[C@H]1O |  |
| 101000 nM | 15700 nM | 5610 nM | 2.8 | CNc1ncnc2c1nc(NC1CCCC1)n2[C@@H]1O[C@H](CO)[C@@H](O)[C@H]1O |  |
|  |  |  |  | Nc1ncnc2c1nc(NC1CCCC1)n2C1O[C@H](CO)[C@@H](O)[C@H]1O (some centres not stated) | Ki (Adenosine receptor A1 [9]): Not Active |
| 10100 nM | 1330 nM | 470 nM | 2.8 | CCNc1nc2c(NC3CCCC3)ncnc2n1[C@@H]1O[C@H](CO)[C@@H](O)[C@H]1O | Heart rate (Rattus norvegicus [2]): 350 beats min-1; Reduction (Rattus norvegicus [11]): 25% and 24%; MAP (Rattus norvegicus [12]): 100 mmHg |
| 4960 nM | 34700 nM | 5960 nM | 5.8 | CCCNc1nc2c(N)ncnc2n1C1O[C@H](CO)[C@@H](O)[C@H]1O (some centres not stated) |  |
| 12400 nM | 1130 nM | 500 nM | 2.3 | CCCCNc1nc2c(NC3CCCC3)ncnc2n1C1O[C@H](CO)[C@@H](O)[C@H]1O (some centres not stated) | Heart rate (Rattus norvegicus [5]): 348 beats min-1; MAP (Rattus norvegicus [6]): 94 mmHg; Reduction (Rattus norvegicus [8]): 8% and 11% |
| 30200 nM | 1260 nM | 310 nM | 4.1 | CCNc1ncnc2c1nc(NC1CCCC1)n2[C@@H]1O[C@H](CO)[C@@H](O)[C@H]1O |  |
| 20800 nM | 980 nM |  | 3.8 | CNc1nc2c(NC3CCCC3)ncnc2n1[C@@H]1O[C@H](CO)[C@@H](O)[C@H]1O | Heart rate (Rattus norvegicus [2]): 334 beats min-1; Reduction (Rattus norvegicus [11]): 34% and 50%; MAP (Rattus norvegicus [12]): 105 mmHg; Ki (Adenosine receptor A1 [13]): 260 nM |
